Measurements from different studies.
Compare with care: the assays were run in different laboratories.
OPRD1: Delta-type opioid receptor (OPRD1, Homo sapiens, UniProt P41143)
ADRA2A: Alpha-2A adrenergic receptor (ADRA2A, Homo sapiens, UniProt P08913)
HTR3A: 5-hydroxytryptamine receptor 3A (HTR3A, Homo sapiens, UniProt P46098)
gag-pol reverse transcriptase: Gag-Pol polyprotein, reverse transcriptase (gag-pol, Human immunodeficiency virus 1, UniProt P03366)
OGT: UDP-N-acetylglucosamine--peptide N-acetylglucosaminyltransferase 110 kDa subunit (OGT, Homo sapiens, UniProt O15294)

SMILES | target | test | conditions | IC50 [µM]
CNC[C@H](Cc1ccc(O)cc1)N1CCN(CCc2cccc(C)c2)[C@@H](C(C)C)C1 | OPRD1 | cell-free assay |  | > 10
CC(CCc1ccccc1)NC(C)C(O)c1ccc(O)cc1 (centres unmarked) | ADRA2A | ligand displacement, radioligand |  | 9.39
CC(C)CCN1CCN([C@@H](CNCc2ccccc2)C(C)C)C[C@H]1C(C)C | OPRD1 | cell-free assay |  | > 10
C[C@H](N)Cn1ncc2ccc3c(c21)CCCO3 | HTR3A | ligand displacement, radioligand |  | 31.7
CC(C)[C@@H]1CN([C@@H](CNCc2ccccc2)C(C)C)CCN1CCc1ccccc1 | OPRD1 | cell-free assay |  | > 10
Cc1c(O)c(O)cc2c1CC=C1[C@@]2(C)CC[C@@]2(C)[C@@H]3C[C@](C)(C(=O)O)CC[C@]3(C)CC[C@]12C | Androgen receptor (AR, Homo sapiens, UniProt P10275) | ligand displacement in cells, radioligand |  | 0.057
CC(C)Cc1ccc([C@@H](C)C(=O)O)cc1 | Histone acetyltransferase p300 (EP300, Homo sapiens, UniProt Q09472) | enzyme activity, inhibitor, mobility shift |  | ~6000
COc1ncccc1-c1cnn2ccc(N3CCN(C(=O)OC(C)C)CC3)nc12 | ADRA2A | cell-free assay |  | > 30
CN1CCC(=C2c3ccccc3CCc3sccc32)CC1 | ADRA2A | calcium signal, antagonist |  | 7.25
CCCCCCCCC[C@@H]1CC(=O)NCC(=O)N[C@H](Cc2ccc(O)cc2)C(=O)NCC(=O)N[C@@H](Cc2ccccc2)C(=O)O1 | OPRD1 | ligand displacement, radioligand |  | 38
CCC[C@H](CN[C@H](CNC)Cc1ccc(O)cc1)NCCC1CCCC1 | OPRD1 | cell-free assay |  | > 10
Cc1cn([C@H]2CC[C@@H](OC(C(=O)O)C(=O)O)C2)c(=O)[nH]c1=O | gag-pol reverse transcriptase | enzyme activity, inhibitor, radiometric |  | > 640
CCN(CC)C(=O)C1CN2CCc3cc(OC)c(OC)cc3C2CC1OC(C)=O (centres unmarked) | ADRA2A | calcium signal, antagonist |  | 0.45
Nc1c(S(=O)(=O)O)cc(Nc2ccc(Nc3nc(Cl)nc(Nc4cccc(S(=O)(=O)O)c4)n3)c(S(=O)(=O)O)c2)c2c1C(=O)c1ccccc1C2=O | P2X purinoceptor 2 (P2RX2, Homo sapiens, UniProt Q9UBL9) | calcium signal, antagonist |  | 1.89
CNC[C@@H](Cc1ccc(O)cc1)N1CCN(CCC2CC3CCC2C3)CC1 (some centres unmarked) | OPRD1 | cell-free assay |  | > 10
CC[C@H](C)[C@H](NC(=O)[C@H](CO)NC(=O)[C@H](Cc1ccc(O)cc1)NC(=O)[C@H](CCCCN)NC(=O)[C@@H]1CCCN1C(=O)[C@H](CCSC)NC(=O)[C@H](Cc1ccccc1)NC(=O)[C@H](CCSC)NC(=O)[C@@H](NC(=O)[C@@H]1CCCN1C(=O)[C@H](Cc1ccccc1)NC(=O)[C@H](CC(=O)O)NC(=O)CN)C(C)C)C(=O)N[C@H](C(=O)N[C@@H](Cc1ccccc1)C(=O)N[C@@H](CCCCN)C(=O)N[C@@H](CCCCN)C(=O)O)[C@@H](C)CC | OGT | enzyme activity, inhibitor, fluorescence |  | 16
CCOC(=O)c1cncn1C(C)c1ccc(C2(C(F)(F)F)N=N2)cc1 (centres unmarked) | HTR3A | ion current, two-electrode voltage clamp | oocytes | 9
CCC[C@H](CNC)NC[C@@H](CCC)NCC1CCC(C)CC1 (some centres unmarked) | OPRD1 | cell-free assay |  | > 10
CC[C@H](C)[C@H](NC(=O)[C@H](CO)NC(=O)[C@H](Cc1ccc(O)cc1)NC(=O)[C@H](CCCCN)NC(=O)[C@@H]1CCCN1C(=O)[C@H](CCSC)NC(=O)[C@H](Cc1ccccc1)NC(=O)[C@H](CCSC)NC(=O)[C@@H](NC(=O)[C@@H]1CCCN1)C(C)C)C(=O)N[C@H](C(=O)N[C@@H](Cc1ccccc1)C(=O)O)[C@@H](C)CC | OGT | enzyme activity, inhibitor, fluorescence |  | 20
CC(C)c1ccc(O)c(=O)c(O)c1 | gag-pol reverse transcriptase | enzyme activity, inhibitor, FRET |  | 0.308
